From ChEMBL document CHEMBL1949636, “Optimization of phenylacetic acid derivatives for balanced CRTH2 and DP dual antagonists” (Bioorg Med Chem Lett, 2012)

Experiments:
[1] = biological target: T1, Prostaglandin D2 receptor (Homo sapiens, UniProt Q13258); assay: Displacement of [3H]PGD2 from human DP receptor expressed in HEK293 cells by scintillation counting in presence of 0.5% BSA; type: cell-based
T1 sequence (Q13258 whole entry): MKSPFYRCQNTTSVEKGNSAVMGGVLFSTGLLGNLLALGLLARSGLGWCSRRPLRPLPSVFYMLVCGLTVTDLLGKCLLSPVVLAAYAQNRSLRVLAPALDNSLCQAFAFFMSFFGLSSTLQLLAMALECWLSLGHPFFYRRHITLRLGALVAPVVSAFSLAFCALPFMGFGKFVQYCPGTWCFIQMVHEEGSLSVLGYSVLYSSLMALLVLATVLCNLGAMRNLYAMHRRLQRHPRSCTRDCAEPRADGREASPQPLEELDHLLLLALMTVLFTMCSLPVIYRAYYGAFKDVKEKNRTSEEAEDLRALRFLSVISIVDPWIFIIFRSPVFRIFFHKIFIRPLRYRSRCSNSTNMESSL
Method in brief: (§1)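 Radioligand binding to intact HEK 293 cells stably expressing human CRTH2 or DP. Cells incubated with [3H]-PGD2 and increasing compound concentrations in binding buffer containing 0.5% BSA. After washing, bound [3H]-PGD2 counted by scintillation. […] Mean of three experiments; standard deviation 30%.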

[2] = biological target: T2, Prostaglandin D2 receptor 2 (Homo sapiens, UniProt Q9Y5Y4); assay: Displacement of [3H]PGD2 from human CRTH2 receptor expressed in HEK293 cells by scintillation counting in presence of 0.5% BSA; type: cell-based; method in brief: as §1
T2 sequence (Q9Y5Y4 whole entry): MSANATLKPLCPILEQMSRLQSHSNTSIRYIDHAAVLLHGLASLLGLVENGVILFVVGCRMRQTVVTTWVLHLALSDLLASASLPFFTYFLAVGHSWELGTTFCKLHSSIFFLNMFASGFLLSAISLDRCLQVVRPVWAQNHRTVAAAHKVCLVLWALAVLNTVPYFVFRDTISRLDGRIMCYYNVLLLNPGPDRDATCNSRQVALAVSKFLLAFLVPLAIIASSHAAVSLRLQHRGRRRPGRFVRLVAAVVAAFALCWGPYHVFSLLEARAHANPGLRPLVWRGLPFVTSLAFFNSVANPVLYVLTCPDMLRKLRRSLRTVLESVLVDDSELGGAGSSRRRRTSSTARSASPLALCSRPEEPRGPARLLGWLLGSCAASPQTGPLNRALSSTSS

[3] = biological target: T3, Prostaglandin D2 receptor 2 (Homo sapiens) (UniProt Q9Y5Y4); assay: Antagonist activity at CRTH2 receptor in human eosinophol assessed as inhibition of PGD2-induced eosinophol shape change preincubated for 10 mins prior PGD2 stimulation measured after 10 mins by FACS flow cytometry; type: functional
T3 sequence (whole entry): T2 sequence (Q9Y5Y4 whole entry)
Method in brief: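 Granulocytes enriched from normal donor peripheral blood by density-gradient centrifugation; erythrocytes removed by ACK lysis. Cells pre-incubated 10 min at room temperature with antagonist or vehicle (0.05% DMSO), then stimulated with PGD2 (600–0.003 nM, 1:3 dilution) 10 min at 37 °C. Fixed in 1% final paraformaldehyde. Eosinophils gated as FL2-positive; geometric mean forward scatter used to derive IC50.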

[4] = biological target: T2, Prostaglandin D2 receptor 2; assay: Displacement of [3H]PGD2 from human CRTH2 receptor expressed in HEK293 cells by scintillation counting in presence of 50% plasma; type: cell-based
Method in brief: (§2)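 Whole-cell [3H]-PGD2 binding on HEK 293 cells stably expressing human CRTH2 or DP, run in binding buffer containing 50% human plasma. Test compound added at increasing concentrations. Cells washed, and remaining bound radioligand measured by scintillation counting. Mean of three experiments; standard deviation 30%.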

[5] = biological target: T1, Prostaglandin D2 receptor; assay: Displacement of [3H]PGD2 from human DP receptor expressed in HEK293 cells by scintillation counting in presence of 50% plasma; type: cell-based; method in brief: as §2
[6] = biological target: T4, Prostaglandin D2 receptor (Homo sapiens) (UniProt Q13258); assay: Antagonist activity at DP receptor in PGD2-stimulated human platelets in 80% whole blood assessed as inhibition of IBMX-stimulated cAMP production preincubated for 30 mins prior PGD2 stimulation measured after 60 mins by immunoassay; type: functional, tissue-based
T4 sequence (whole entry): T1 sequence (Q13258 whole entry)
Method in brief: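 IBMX added to human whole blood at 1 mM final. Treated blood incubated with antagonist 30 min at 37 °C, then transferred to PGD2 at various concentrations for 60 min at 37 °C. Blood lysed and cAMP measured by direct immunoassay. PGD2-stimulated cAMP curves fitted with a Hill model.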

Row | Compound | IC50 [1] | IC50 [2] | Kb [3] | IC50 [4] | IC50 [5] | Kb [6]
1 | CCc1noc(-c2ccc(Oc3ccc(CC(=O)O)cc3OC)c(NS(=O)(=O)c3ccc(Cl)cc3Cl)c2)n1 | 23 nM | 770 nM |  |  |  | 
2 | CCCCNC(=O)c1ccc(Cc2ccc(CC(=O)O)cc2OC)c(NS(=O)(=O)c2ccc(Cl)cc2Cl)c1 | 6 nM | 2 nM |  |  |  | 
3 | CCCc1nc(-c2ccc(Oc3ccc(CC(=O)O)cc3OC)c(NS(=O)(=O)c3ccc(Cl)cc3Cl)c2)n[nH]1 | 10 nM | 4 nM |  |  |  | 
4 | CCCCNC(=O)c1ccc(Sc2ccc(CC(=O)O)cc2)c(NS(=O)(=O)c2ccc(Cl)cc2Cl)c1 | 630 nM | 21 nM |  |  |  | 
5 | CCCCNC(=O)c1ccc(Oc2ccc3c(c2)OCC3CC(=O)O)c(NS(=O)(=O)c2ccc(Cl)cc2Cl)c1 (stereo not drawn) | 150 nM | 580 nM |  |  |  | 
6 | CCc1nc(-c2ccc(Oc3ccc(CC(=O)O)cc3OC)c(NS(=O)(=O)c3ccc(Cl)cc3Cl)c2)n[nH]1 | 15 nM | 6 nM |  |  |  | 
7 | CCCCNC(=O)c1ccc(Oc2ccc(CC(=O)O)nc2)c(NS(=O)(=O)c2ccc(Cl)cc2Cl)c1 | 230 nM | 10 nM |  |  |  | 
8 | CCCCNC(=O)c1ccc(S(=O)(=O)c2ccc(CC(=O)O)cc2)c(NS(=O)(=O)c2ccc(Cl)cc2Cl)c1 | > 10000 nM | 400 nM |  |  |  | 

More lines, now with the values ahead:

Row | IC50 [1] | IC50 [2] | Kb [3] | IC50 [4] | IC50 [5] | Kb [6] | Compound
9 | 10 nM | 2 nM | 0.18 nM | 20 nM | 110 nM | 50 nM | CCCc1nc(-c2ccc(Oc3ccc(CC(=O)O)cc3OC)c(NS(=O)(=O)c3ccc(Cl)cc3Cl)c2)c[nH]1
10 | 4 nM | 2 nM | 0.084 nM | 8 nM | 46 nM | 5 nM | CCCc1cc(-c2ccc(Oc3ccc(CC(=O)O)cc3OC)c(NS(=O)(=O)c3ccc(Cl)cc3Cl)c2)n[nH]1
11 | 83 nM | 3 nM |  |  |  |  | CCCCNC(=O)c1ccc(Oc2ccc3c(CC(=O)O)c[nH]c3c2)c(NS(=O)(=O)c2ccc(Cl)cc2Cl)c1
12 | 480 nM | 310 nM |  |  |  |  | CCCCNC(=O)c1ccc(Oc2ccc(CC(=O)O)cn2)c(NS(=O)(=O)c2ccc(Cl)cc2Cl)c1
13 | 29 nM | 2 nM |  |  |  |  | CCCCNC(=O)c1ccc(Oc2ccc3c(ccn3CC(=O)O)c2)c(NS(=O)(=O)c2ccc(Cl)cc2Cl)c1
14 | 5 nM | 5 nM |  |  |  |  | CCCCNC(=O)c1ccc(Oc2ccc3c(CC(=O)O)coc3c2)c(NS(=O)(=O)c2ccc(Cl)cc2Cl)c1
15 | > 10000 nM | 660 nM |  |  |  |  | CCCCNC(=O)c1ccc([S+]([O-])c2ccc(CC(=O)O)cc2)c(NS(=O)(=O)c2ccc(Cl)cc2Cl)c1 (stereo not drawn)
